Common to all, as to type: functional, cell-based
In assay [1] the test system is HCT-116. Nature of the assay: Cytotoxicity against human HCT116 cells after 4 days by MTT assay. Particulars: HCT-116, 96 h. In short, it runs like this: (§1)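 Cells seeded as single-cell suspension, 2 × 10³ cells/well, onto serially diluted compounds in microplates; cultured 4 d. Viable cells counted with a cell counting kit. IC50 taken as concentration giving 50% growth inhibition relative to untreated control.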

Assay [2] deals with QG-56. In words: Cytotoxicity against human QG56 cells after 4 days by MTT assay. Particulars: QG-56, 96 h. The method in brief: as §1
The test system of assay [3] is DU-145. In words: Cytotoxicity against human DU145 cells after 4 days by MTT assay. Conditions: DU-145, 96 h. In short, it runs like this: as §1

SMILES strings stand for the structures. Where only a bound is given, the exact number is not on record here.

For `C=CCOc1cc2c(cc1OC)[C@@]1(CS[C@@H]3c4c(OC(C)=O)c(C)c5c(c4[C@@H](COC1=O)N1[C@@H]3[C@H]3c4c(cc(C)c(OC)c4OCC=C)C[C@@H]([C@@H]1C#N)N3C)OCO5)N(C(=O)c1cccnc1)CC2`, the concentration for half-maximal inhibition (IC50) is 390 nM in assay [1], > 1000 nM in assay [2] and 680 nM in assay [3].
On the same counts, the results for `C=CCOc1cc2c(cc1OC)[C@@]1(CS[C@@H]3c4c(OC(C)=O)c(C)c5c(c4[C@@H](COC1=O)N1[C@@H]3[C@H]3c4c(cc(C)c(OC)c4OCC=C)C[C@@H]([C@@H]1C#N)N3C)OCO5)N(C(=O)c1ccnc3ccccc13)CC2` are 310 nM, 420 nM and 420 nM.
On the same counts, the results for `C=CCOc1cc2c(cc1OC)[C@@]1(CS[C@@H]3c4c(OC(C)=O)c(C)c5c(c4[C@@H](COC1=O)N1[C@@H]3[C@H]3c4c(cc(C)c(OC)c4OCC=C)C[C@@H]([C@@H]1C#N)N3C)OCO5)N(C(=O)c1cccc3ncccc13)CC2` are 320 nM, 640 nM and 550 nM.
The corresponding values for `C=CCOc1cc2c(cc1OC)[C@@]1(CS[C@@H]3c4c(OC(C)=O)c(C)c5c(c4[C@@H](COC1=O)N1[C@@H]3[C@H]3c4c(cc(C)c(OC)c4OCC=C)C[C@@H]([C@@H]1C#N)N3C)OCO5)N(C(=O)c1ccc3ncccc3c1)CC2` are 150 nM, 260 nM and 180 nM.
With `C=CCOc1cc2c(cc1OC)[C@@]1(CS[C@@H]3c4c(OC(C)=O)c(C)c5c(c4[C@@H](COC1=O)N1[C@@H]3[C@H]3c4c(cc(C)c(OC)c4OCC=C)C[C@@H]([C@@H]1C#N)N3C)OCO5)N(C(=O)c1ccc(Br)cc1)CC2`, the 50% inhibitory concentration (IC50) in assay [1] was 480 nM; in assay [2] it was > 1000 nM; in assay [3], 730 nM.
On to `C=CCOc1cc2c(cc1OC)[C@@]1(CS[C@@H]3c4c(OC(C)=O)c(C)c5c(c4[C@@H](COC1=O)N1[C@@H]3[C@H]3c4c(cc(C)c(OC)c4OCC=C)C[C@@H]([C@@H]1C#N)N3C)OCO5)N(C(=O)c1ccccc1Br)CC2`, for which the 50% inhibitory concentration (IC50) in assay [1], in assay [2] and in assay [3] was > 1000 nM each time.
As to `COc1cc2c(cc1O)CCN(C(=O)c1ccccc1)[C@]21CS[C@@H]2c3c(OC(C)=O)c(C)c4c(c3[C@@H](COC1=O)N1[C@@H]2[C@H]2c3c(cc(C)c(OC)c3O)C[C@@H]([C@@H]1C#N)N2C)OCO4`, the IC50 came out at 0.37 nM in assay [1], 1 nM in assay [2] and 1.1 nM in assay [3].
The corresponding values for `COc1cc2c(cc1O)CCN(C(=O)c1ccc([N+](=O)[O-])cc1)[C@]21CS[C@@H]2c3c(OC(C)=O)c(C)c4c(c3[C@@H](COC1=O)N1[C@@H]2[C@H]2c3c(cc(C)c(OC)c3O)C[C@@H]([C@@H]1C#N)N2C)OCO4` are 0.38 nM, 1.1 nM and 1 nM.
On the same counts, the results for `COc1cc2c(cc1O)CCN(C(=O)c1cccc([N+](=O)[O-])c1)[C@]21CS[C@@H]2c3c(OC(C)=O)c(C)c4c(c3[C@@H](COC1=O)N1[C@@H]2[C@H]2c3c(cc(C)c(OC)c3O)C[C@@H]([C@@H]1C#N)N2C)OCO4` are 0.14 nM, 0.43 nM and 0.73 nM.
On the same counts, the results for `COc1cc2c(cc1O)CCN(C(=O)c1ccncc1)[C@]21CS[C@@H]2c3c(OC(C)=O)c(C)c4c(c3[C@@H](COC1=O)N1[C@@H]2[C@H]2c3c(cc(C)c(OC)c3O)C[C@@H]([C@@H]1C#N)N2C)OCO4` are 0.045 nM, 0.2 nM and 0.3 nM.
In the case of `COc1cc2c(cc1O)CCN(C(=O)c1cccnc1)[C@]21CS[C@@H]2c3c(OC(C)=O)c(C)c4c(c3[C@@H](COC1=O)N1[C@@H]2[C@H]2c3c(cc(C)c(OC)c3O)C[C@@H]([C@@H]1C#N)N2C)OCO4`, the values for the concentration for half-maximal inhibition (IC50) in assay [1], in assay [2] and in assay [3] were 0.13 nM, 0.4 nM and 0.72 nM, respectively.
`COc1cc2c(cc1O)CCN(C(=O)c1ccnc3ccccc13)[C@]21CS[C@@H]2c3c(OC(C)=O)c(C)c4c(c3[C@@H](COC1=O)N1[C@@H]2[C@H]2c3c(cc(C)c(OC)c3O)C[C@@H]([C@@H]1C#N)N2C)OCO4`: the figures for the concentration for half-maximal inhibition (IC50) in assay [1], in assay [2] and in assay [3] were 0.067 nM, 0.23 nM and 0.16 nM, respectively.
The corresponding values for `COc1cc2c(cc1O)CCN(C(=O)c1cccc3ncccc13)[C@]21CS[C@@H]2c3c(OC(C)=O)c(C)c4c(c3[C@@H](COC1=O)N1[C@@H]2[C@H]2c3c(cc(C)c(OC)c3O)C[C@@H]([C@@H]1C#N)N2C)OCO4` are 0.086 nM, 0.36 nM and 0.92 nM.
`COc1cc2c(cc1O)CCN(C(=O)c1ccc3ncccc3c1)[C@]21CS[C@@H]2c3c(OC(C)=O)c(C)c4c(c3[C@@H](COC1=O)N1[C@@H]2[C@H]2c3c(cc(C)c(OC)c3O)C[C@@H]([C@@H]1C#N)N2C)OCO4`: the 50% inhibitory concentration (IC50) in assay [1] was 0.045 nM; in assay [2] it was 0.16 nM; in assay [3], 0.043 nM.
`C=CCOc1cc2c(cc1OC)[C@@]1(CS[C@@H]3c4c(OC(C)=O)c(C)c5c(c4[C@@H](COC1=O)N1[C@@H]3[C@H]3c4c(cc(C)c(OC)c4OCC=C)C[C@@H]([C@@H]1C#N)N3C)OCO5)N(C(=O)/C=C/c1ccccc1)CC2`: the 50% inhibitory concentration (IC50) is 630 nM in assay [1], > 1000 nM in assay [2] and > 1000 nM in assay [3].
Turning to `C=CCOc1cc2c(cc1OC)[C@@]1(CS[C@@H]3c4c(OC(C)=O)c(C)c5c(c4[C@@H](COC1=O)N1[C@@H]3[C@H]3c4c(cc(C)c(OC)c4OCC=C)C[C@@H]([C@@H]1C#N)N3C)OCO5)N(C(=O)/C=C/c1ccc([N+](=O)[O-])cc1)CC2`, the IC50 amounted to 520 nM in assay [1], 8500 nM in assay [2] and 7500 nM in assay [3].
On the same counts, the results for `COc1cc2c(cc1O)CCN(C(=O)/C=C/c1ccccc1)[C@]21CS[C@@H]2c3c(OC(C)=O)c(C)c4c(c3[C@@H](COC1=O)N1[C@@H]2[C@H]2c3c(cc(C)c(OC)c3O)C[C@@H]([C@@H]1C#N)N2C)OCO4` are 0.053 nM, 0.33 nM and 0.24 nM.
Consider `COc1cc2c(cc1O)CCN(C(=O)/C=C/c1ccc([N+](=O)[O-])cc1)[C@]21CS[C@@H]2c3c(OC(C)=O)c(C)c4c(c3[C@@H](COC1=O)N1[C@@H]2[C@H]2c3c(cc(C)c(OC)c3O)C[C@@H]([C@@H]1C#N)N2C)OCO4`, for which the concentration for half-maximal inhibition (IC50) is 0.6 nM in assay [1], 2.4 nM in assay [2] and 0.81 nM in assay [3].
On the same counts, the results for `C=CCOc1c(OC)c(C)cc2c1[C@@H]1[C@@H]3[C@@H]4SC[C@]5(C(=O)OC[C@H](c6c7c(c(C)c(OC(C)=O)c64)OCO7)N3[C@@H](C#N)[C@H](C2)N1C)c1cc(OC)c(O)cc1CCN5C(=O)/C=C/c1ccc([N+](=O)[O-])cc1` are 2.7 nM, 9.8 nM and 5 nM.

The values are drawn from ChEMBL document CHEMBL1806456, “Chemistry of ecteinascidins. Part 3: preparation of 2'-N-acyl derivatives of ecteinascidin 770 and evaluation of cytotoxicity” (Bioorg Med Chem, 2011).
